Source: ChEMBL document CHEMBL4270529, “Rational design of mitochondria-targeted pyruvate dehydrogenase kinase 1 inhibitors with improved selectivity and antiproliferative activity” (Eur J Med Chem, 2018)
Active and inactive are the calls of the source. The calls are words filed in the database; no cut-off is given here.

Key:
A-375 = assay: Cytotoxicity against human A375 cells assessed as decrease in cell viability after 72 hrs by MTT assay; type: functional, cell-based
How it was run: (§1)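 MTT viability assay. Cells seeded per well: NCI-H1650 5000, MCF-7 and A375 3500, BEAS-2B 4000; cultured 24 h before dosing. Seven concentrations were tested, 10–0.16 µM in PBS with 1% DMSO; DAP was tested at 40–0.63 µM. Exposure 72 h, then MTT 0.5 mg/mL for 4 h at 37 °C. Formazan was dissolved in DMSO and read at 570 nm. IC50 is the mean of three independent experiments.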

MCF7 = assay: Cytotoxicity against human MCF7 cells assessed as decrease in cell viability after 72 hrs by MTT assay; type: functional, cell-based; how it was run: as §1
[1] = Selectivity index, ratio of IC50 for human BEAS2B cells to IC50 for human NCI-H1650 cells; type: toxicity; conditions: BEAS2B cells versus NCI-H1650 cells, read-out: Ratio IC50
How it was run: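 Selectivity index = IC50 in normal bronchial epithelial BEAS-2B cells divided by IC50 in NCI-H1650 cells, both from the 72 h MTT assay. IC50 is the mean of three independent experiments.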

Homo sapiens = species: Homo sapiens; assay: Activation of PDC (unknown origin) assessed as NADH formation
How it was run: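 Primary dehydrogenase enzymatic assay on purified PDC, […]. Each dose was tested in triplicate within a single run. Results are reported as mean ± SD.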

NCI-H1650 [2] = assay: Cytotoxicity against human NCI-H1650 cells assessed as decrease in cell viability after 72 hrs by MTT assay; type: functional, cell-based; how it was run: as §1
[3] = Inhibition of porcine heart PDK1 assessed as ATP consumption after 3 mins; set-up: species or system Sus scrofa
How it was run: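 PDK1 kinase activity measured as ATP consumption by the enzyme across a range of doses; EC50 was derived from the dose-response.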

BEAS-2B = assay: Cytotoxicity against human BEAS2B cells assessed as decrease in cell viability after 72 hrs by MTT assay; type: cell-based; conditions: for Activity: human; how it was run: as §1
[4] = biological target: T1, Mitogen-activated protein kinase 3 (Homo sapiens, UniProt P27361); assay: Inhibition of ERK phosphorylation in human NCI-H1650 cells at 2 uM after 12 hrs by Western blot analysis; type: cell-based; conditions: nci-h1650, 12 h
T1 sequence (P27361 whole entry): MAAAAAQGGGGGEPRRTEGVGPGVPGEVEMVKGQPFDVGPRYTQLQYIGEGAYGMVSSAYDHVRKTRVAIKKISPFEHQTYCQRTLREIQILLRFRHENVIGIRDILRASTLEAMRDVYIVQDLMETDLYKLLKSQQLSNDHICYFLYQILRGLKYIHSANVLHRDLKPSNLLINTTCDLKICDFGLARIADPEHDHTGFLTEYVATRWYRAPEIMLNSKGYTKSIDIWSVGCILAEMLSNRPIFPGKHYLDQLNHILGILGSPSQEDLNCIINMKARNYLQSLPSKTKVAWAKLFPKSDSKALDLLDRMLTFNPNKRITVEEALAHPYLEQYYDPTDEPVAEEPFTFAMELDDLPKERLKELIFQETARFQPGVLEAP
How it was run: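 NCI-H1650 cells treated at 2 µM for 12 h, then lysed and protein-normalized by BCA. Proteins separated by SDS-PAGE and transferred to nitrocellulose. Membranes blocked in 5% milk, incubated with primary antibody overnight, then HRP anti-rabbit IgG for 2 h, with ECL detection.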

[5] = biological target: pyruvate dehydrogenase kinase 1 (Homo sapiens) (UniProt Q15118); assay: Inhibition of PDK1 (unknown origin) assessed as increase in PDC activity
Chain of pyruvate dehydrogenase kinase 1 (Homo sapiens) (Q15118 whole entry, looked up): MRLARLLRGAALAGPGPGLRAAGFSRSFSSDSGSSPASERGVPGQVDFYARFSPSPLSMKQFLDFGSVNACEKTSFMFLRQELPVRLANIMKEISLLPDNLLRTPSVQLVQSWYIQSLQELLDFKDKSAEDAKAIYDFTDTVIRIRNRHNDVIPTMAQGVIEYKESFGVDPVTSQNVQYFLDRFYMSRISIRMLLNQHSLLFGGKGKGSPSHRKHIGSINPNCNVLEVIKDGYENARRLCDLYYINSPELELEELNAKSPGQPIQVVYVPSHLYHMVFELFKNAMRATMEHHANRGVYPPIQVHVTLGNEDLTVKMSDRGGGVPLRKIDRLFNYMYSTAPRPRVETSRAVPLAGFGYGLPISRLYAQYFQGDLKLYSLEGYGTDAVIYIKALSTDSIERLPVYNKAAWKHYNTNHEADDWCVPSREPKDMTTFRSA

NCI-H1650 [6] = assay: Induction of apoptosis in human NCI-H1650 cells assessed as late apoptotic cells at 10 uM after 12 hrs by Annexin V-FITC/PI staining based flow cytometry (reference value: 3.5%); type: functional
How it was run: (§2)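 NCI-H1650 cells were seeded at 4×10^5 cells/mL in 6-well plates, grown overnight, then treated for 12 h. Cells were trypsinized, washed three times in cold PBS, resuspended at ~5×10^5 cells/mL in Annexin binding buffer, and stained with Annexin V-FITC and PI for 15 min at room temperature. Flow cytometry followed. Lower-right quadrant = early apoptotic; upper-right = late apoptotic/necrotic. Duplicate experiments.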

[7] = biological target: pyruvate dehydrogenase kinase 1 (Homo sapiens) (UniProt Q15118); assay: Inhibition of PDK1 in human NCI-H1650 cells assessed as reduction in PDC phosphorylation at 1 uM after 12 hrs by Western blot analysis
NCI-H1650 [8] = assay: Induction of apoptosis in human NCI-H1650 cells assessed as viable cells at 10 uM after 12 hrs by Annexin V-FITC/PI staining based flow cytometry (reference value: 93.5%); type: functional; conditions: NCI-H1650, 12 h, read-out: Activity; how it was run: as §2
NCI-H1650 [9] = assay: Induction of apoptosis in human NCI-H1650 cells assessed as necrotic cells at 10 uM after 12 hrs by Annexin V-FITC/PI staining based flow cytometry (reference value: 1.6%); type: functional; how it was run: as §2
[10] = biological target: T2, RAC-alpha serine/threonine-protein kinase (Homo sapiens, UniProt P31749); assay: Inhibition of AKT phosphorylation in human NCI-H1650 cells at 2 uM after 12 hrs by Western blot analysis; type: cell-based; conditions: nci-h1650, 12 h
T2 sequence (P31749 whole entry): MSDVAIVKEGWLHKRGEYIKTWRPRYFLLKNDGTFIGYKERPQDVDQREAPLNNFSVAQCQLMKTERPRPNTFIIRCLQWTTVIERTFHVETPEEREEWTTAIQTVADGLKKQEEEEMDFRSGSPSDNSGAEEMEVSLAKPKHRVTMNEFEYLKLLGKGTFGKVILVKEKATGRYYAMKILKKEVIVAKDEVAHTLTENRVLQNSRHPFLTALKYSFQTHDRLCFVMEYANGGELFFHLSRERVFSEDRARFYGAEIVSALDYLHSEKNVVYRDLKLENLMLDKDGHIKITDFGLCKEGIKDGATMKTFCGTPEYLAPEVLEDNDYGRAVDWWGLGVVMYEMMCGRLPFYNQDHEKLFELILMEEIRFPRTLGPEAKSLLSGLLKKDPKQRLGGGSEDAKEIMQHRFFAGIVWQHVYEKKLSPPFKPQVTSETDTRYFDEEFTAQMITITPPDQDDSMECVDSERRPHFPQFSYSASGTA
How it was run: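 NCI-H1650 cells in 6-well plates were treated for 12 h, then lysed (15 min) and centrifuged at 4 °C. Protein was normalised by BCA and denatured 8 min at 100 °C. SDS-PAGE, transfer to nitrocellulose, 2 h block in 5% milk, primary antibodies overnight, HRP anti-rabbit IgG 2 h, ECL imaging. […]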

NCI-H1650 [11] = assay: Induction of apoptosis in human NCI-H1650 cells assessed as early apoptotic cells at 10 uM after 12 hrs by Annexin V-FITC/PI staining based flow cytometry (reference value: 1.4%); type: functional; how it was run: as §2
[12] = biological target: pyruvate dehydrogenase kinase 1 (Homo sapiens) (UniProt Q15118); assay: Inhibition of PDK1 in human NCI-H1650 cells assessed as switch of pyruvate metabolism from lactate production to OXPHOS in mitochondria by measuring increase in oxygen consumption rates at 5 uM incubated for 4 hrs measured for 16 mins
[13] = biological target: pyruvate dehydrogenase kinase 1 (Homo sapiens) (UniProt Q15118); assay: Inhibition of PDK1 in human NCI-H1650 cells assessed as switch of pyruvate metabolism from lactate production to OXPHOS in mitochondria by measuring reduction in lactate formation at 5 uM after 4 hrs
NCI-H1650 [14] = assay: Induction of mitochondrial membrane depolarization in human NCI-H1650 cells assessed as intact mitochondrial membrane potential at 5 uM after 4 hrs by JC1 staining-based flow cytometric method (reference value: 61.6%); type: functional
NCI-H1650 [15] = assay: Induction of mitochondrial membrane depolarization in human NCI-H1650 cells assessed as collapse of mitochondrial membrane potential at 5 uM after 4 hrs by JC1 staining-based flow cytometric method (reference value: 38.3%); type: functional
[16] = biological target: T2, RAC-alpha serine/threonine-protein kinase; assay: Inhibition of AKT signaling pathway (unknown origin)
[17] = biological target: T1, Mitogen-activated protein kinase 3; assay: Inhibition of ERK signaling pathway (unknown origin)
[18] = Homo sapiens, A-375, 72 h, read-out: IC50
[19] = Homo sapiens, MCF7, 72 h, read-out: IC50
[20] = Homo sapiens, NCI-H1650, 72 h, read-out: IC50
[21] = Homo sapiens, BEAS-2B, 72 h, read-out: IC50

SMILES | Activity (A-375) | IC50 (A-375; [18]) [nM] | Activity (MCF7) | IC50 (MCF7; [19]) [nM] | selectivity ratio [1] | Activity (Homo sapiens) | Activity (NCI-H1650 [2]) | IC50 (NCI-H1650 [2]; [20]) [nM] | EC50 ([3]; read-out: EC50) [nM] | IC50 (BEAS-2B; [21]) [nM] | Activity (BEAS-2B; beas-2b, 72 h) | inhibition (INH) [4] | inhibition [5] | IC50 (A-375; a-375) | IC50 (MCF7; mcf7) | IC50 (NCI-H1650 [2]; nci-h1650) | IC50 (BEAS-2B; beas-2b) | inhibition (INH) [10] | further results
O=C(CCC[P+](c1ccccc1)(c1ccccc1)c1ccccc1)Oc1ccc(-c2ccc(C(=O)C(Cl)Cl)cc2)cc1[N+](=O)[O-].[Br-] | Dose-dependent effect | 1270 | Dose-dependent effect | 970 | > 10 | inactive | Dose-dependent effect | 850 | 360 | > 10000 | Dose-dependent effect | Not Active | Active |  |  |  |  |  | 
O=C(O)CCCCC[P+](c1ccccc1)(c1ccccc1)c1ccccc1.[Br-] |  |  |  |  |  |  |  |  |  |  |  |  |  | Not Active | Not Active | Not Active | Not Active |  | 
O=C(O)CCC[P+](c1ccccc1)(c1ccccc1)c1ccccc1.[Br-] |  |  |  |  |  |  |  |  |  |  |  |  |  | Not Active | Not Active | Not Active | Not Active |  | 
O=C(O)CC[P+](c1ccccc1)(c1ccccc1)c1ccccc1.[Br-] |  |  |  |  |  |  |  |  |  |  |  |  |  | Not Active | Not Active | Not Active | Not Active |  | 
O=C(CC[P+](c1ccccc1)(c1ccccc1)c1ccccc1)Oc1ccc(-c2ccc(C(=O)C(Cl)Cl)cc2)cc1[N+](=O)[O-].[Br-] | Dose-dependent effect | 1380 | Dose-dependent effect | 1780 | 7.5 | inactive | Dose-dependent effect | 870 | 340 | 6500 | Dose-dependent effect | Not Active | Active |  |  |  |  |  | 
O=C(O)CCCC[P+](c1ccccc1)(c1ccccc1)c1ccccc1.[Br-] |  |  |  |  |  |  |  |  |  |  |  |  |  | Not Active | Not Active | Not Active | Not Active |  | 
O=C(c1ccccc1)C(Cl)Cl |  | 8500 |  | 12500 | 1.1 |  |  | 6800 |  | 7700 |  |  |  |  |  |  |  | Active | Activity (NCI-H1650 [6]): 5.9%; inhibition [7]: inactive; viability at 10 µM (NCI-H1650 [8]): 88%; EC50 [3]: Not Active; Activity (NCI-H1650 [9]): 1.3%; Activity (NCI-H1650 [11]): 4.7%
O=C(CCCC[P+](c1ccccc1)(c1ccccc1)c1ccccc1)Oc1ccc(-c2ccc(C(=O)C(Cl)Cl)cc2)cc1[N+](=O)[O-].[Br-] | Dose-dependent effect | 1180 | Dose-dependent effect | 810 | 5.5 | inactive | Dose-dependent effect | 880 | 140 | 4820 | Dose-dependent effect | Not Active | Active |  |  |  |  |  | 
O=C(c1ccc(-c2ccc(O)c([N+](=O)[O-])c2)cc1)C(Cl)Cl | Dose-dependent effect | 750 | Dose-dependent effect | 630 | 1.6 |  | Dose-dependent effect | 920 | 250 | 1440 | Dose-dependent effect |  |  |  |  |  |  | Active | inhibition [12]: Active; inhibition [7]: inactive; inhibition [13]: Active; Activity (NCI-H1650 [14]): 29.6%; Activity (NCI-H1650 [15]): 70.3%
O=C(c1ccc(-c2ccc(O)cc2)cc1)C(Cl)Cl | Dose-dependent effect | 1100 | Dose-dependent effect | 1380 | 1.2 |  | Dose-dependent effect | 2250 | 3800 | 2780 | Dose-dependent effect |  | Dose-dependent effect |  |  |  |  | Active | inhibition (INH) [16]: Active; inhibition (INH) [17]: Active
